Test results reported in ChEMBL document CHEMBL1671867, “Novel polymyxin derivatives carrying only three positive charges are effective antibacterial agents” (Antimicrob Agents Chemother, 2008).
Converted amounts (≈) assume the structure as drawn.

Legend:
[1] = system: Escherichia coli; experiment: Antibacterial activity against Escherichia coli ATCC […] by Etest method in presence of NAB7061; type: functional
[2] = system: Escherichia coli; experiment: Antibacterial activity against Escherichia coli ATCC 25992 by Etest method; type: functional
Method in brief: (§1)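 E-strip MIC on Mueller-Hinton agar without added peptide; inoculum per manufacturer, matching CLSI M2-A9.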

[3] = system: Pseudomonas aeruginosa; experiment: Antibacterial activity against Pseudomonas aeruginosa ATCC 27853by Etest method in presence of […] NAB739; type: functional
[4] = system: Pseudomonas aeruginosa; experiment: Antibacterial activity against Pseudomonas aeruginosa ATCC 27853by Etest method; type: functional
Method in brief: (§2)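 MICs of the antibiotic taken from E-strips on Mueller-Hinton agar, run both with and without peptide. […] Inoculum was prepared per the strip manufacturer, matching CLSI M2-A9.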

[5] = system: Acinetobacter baumannii; experiment: Antibacterial activity against Acinetobacter baumannii F264 by Etest method in presence of 0.5 ug/ml NAB739; type: functional
[6] = system: Acinetobacter baumannii; experiment: Antibacterial activity against Acinetobacter baumannii F264 by Etest method in presence of […] NAB739; type: functional
[7] = system: Acinetobacter baumannii; experiment: Antibacterial activity against Acinetobacter baumannii F264 by Etest method; type: functional; method in brief: as §1
[8] = system: Acinetobacter baumannii; experiment: Antibacterial activity against Acinetobacter baumannii ATCC 19606 by Etest method in presence of 1 ug/ml NAB739; type: functional
[9] = system: Acinetobacter baumannii; experiment: Antibacterial activity against Acinetobacter baumannii ATCC 19606 by Etest method; type: functional
[10] = system: Escherichia coli; experiment: Antibacterial activity against 5 x 10^5 CFU/ml Escherichia coli ATCC 25992 in presence of 16 ug/ml NAB7061 by Checkerboard method; type: functional
[11] = system: Escherichia coli; experiment: Antibacterial activity against 5 x 10^5 CFU/ml Escherichia coli ATCC 25992 in presence of 8 ug/ml NAB7061 by Checkerboard method; type: functional
[12] = system: Escherichia coli; experiment: Antibacterial activity against 5 x 10^5 CFU/ml Escherichia coli ATCC 25992 in presence of 2 ug/ml NAB7061 by Checkerboard method; type: functional
[13] = system: Escherichia coli; experiment: Antibacterial activity against 5 x 10^5 CFU/ml Escherichia coli ATCC […] by Etest method by Etest in presence of 8 ug/ml NAB7061; type: functional
[14] = system: Escherichia coli; experiment: Antibacterial activity against 5 x 10^5 CFU/ml Escherichia coli ATCC […] by Etest method by Etest in presence of 2 ug/ml NAB7061; type: functional
[15] = system: Pseudomonas aeruginosa; experiment: Antibacterial activity against Pseudomonas aeruginosa ATCC 27853by Etest method in presence of 0.5 ug/ml NAB739; type: functional; method in brief: as §2
[16] = system: Pseudomonas aeruginosa; experiment: Antibacterial activity against Pseudomonas aeruginosa ATCC 27853by Etest method in presence of 2 ug/ml NAB739; type: functional
[17] = system: Escherichia coli; experiment: Antibacterial activity against Escherichia coli ATCC […] by Etest method in presence of 1 ug/ml NAB7061; type: functional
[18] = system: Escherichia coli; experiment: Antibacterial activity against Escherichia coli ATCC […] by Etest method in presence of 2 ug/ml NAB7062; type: functional
[19] = system: Escherichia coli; experiment: Antibacterial activity against Escherichia coli ATCC […] by Etest method in presence of 4 ug/ml NAB7064; type: functional
[20] = system: Escherichia coli; experiment: Antibacterial activity against Escherichia coli IH3080 by Etest method; type: functional; method in brief: as §1
[21] = system: Escherichia coli; experiment: Antibacterial activity against Escherichia coli IH3080 by Etest method in presence of 1 ug/ml NAB7061; type: functional
[22] = system: Escherichia coli; experiment: Antibacterial activity against Escherichia coli IH3080 by Etest method in presence of 2 ug/ml NAB7062; type: functional
[23] = system: Escherichia coli; experiment: Antibacterial activity against Escherichia coli IH3080 by Etest method in presence of 4 ug/ml NAB7064; type: functional
[24] = system: Escherichia coli; experiment: Antibacterial activity against Escherichia coli IH3080 by Etest method in presence of NAB7061; type: functional
[25] = system: Klebsiella pneumoniae; experiment: Antibacterial activity against Klebsiella pneumoniae ATCC 13883 by Etest method in presence of 1 ug/ml NAB7061; type: functional; method in brief: as §2
[26] = system: Klebsiella pneumoniae; experiment: Antibacterial activity against Klebsiella pneumoniae ATCC 13883 by Etest method in presence of 4 ug/ml NAB7061; type: functional; method in brief: as §2
[27] = system: Klebsiella pneumoniae; experiment: Antibacterial activity against Klebsiella pneumoniae ATCC 13883 by Etest method in presence of NAB7061; type: functional; method in brief: as §2
[28] = system: Enterobacter cloacae; experiment: Antibacterial activity against Enterobacter cloacae ATCC 23355 by Etest method; type: functional; method in brief: as §1
[29] = system: Enterobacter cloacae; experiment: Antibacterial activity against Enterobacter cloacae ATCC 23355 […] by Etest method in presence of 1 ug/ml NAB7061; type: functional
[30] = system: Enterobacter cloacae; experiment: Antibacterial activity against Enterobacter cloacae ATCC 23355 […] by Etest method in presence of NAB7061; type: functional
[31] = system: Escherichia coli; experiment: Antibacterial activity against Escherichia coli by Etest method in presence of 4 ug/ml NAB7061; type: functional
[32] = system: Escherichia coli; experiment: Antibacterial activity against Escherichia coli NCTC13353 by Etest method in presence of 4 ug/ml NAB7062; type: functional
[33] = system: Klebsiella pneumoniae; experiment: Antibacterial activity against Klebsiella pneumoniae CCUG45421 by Etest method in presence of 4 ug/ml NAB7063; type: functional
[34] = system: Klebsiella pneumoniae; experiment: Antibacterial activity against Klebsiella pneumoniae by Etest method in presence of 4 ug/ml NAB7064; type: functional
[35] = system: Klebsiella oxytoca; experiment: Antibacterial activity against Klebsiella oxytoca CCUG51683 by Etest method in presence of 4 ug/ml NAB7066; type: functional
[36] = system: Enterobacter cloacae; experiment: Antibacterial activity against Enterobacter cloacae CCUG52947 by Etest method in presence of 4 ug/ml NAB7067; type: functional
[37] = system: Enterobacter cloacae; experiment: Antibacterial activity against Enterobacter cloacae by Etest method in presence of 4 ug/ml NAB7068; type: functional
[38] = system: Acinetobacter baumannii; experiment: Antibacterial activity against Acinetobacter baumannii by Etest method in presence of 4 ug/ml NAB7071; type: functional
[39] = system: Serratia marcescens; experiment: Antibacterial activity against Serratia marcescens ATCC 8100 by Etest method in presence of 4 ug/ml NAB7072; type: functional
[40] = system: Proteus mirabilis; experiment: Antibacterial activity against Proteus mirabilis ATCC 29906 by Etest method in presence of 4 ug/ml NAB7073; type: functional
[41] = system: Proteus vulgaris; experiment: Antibacterial activity against Proteus vulgaris ATCC 13315 by Etest method in presence of 4 ug/ml NAB7074; type: functional
[42] = system: Pseudomonas aeruginosa; experiment: Antibacterial activity against Pseudomonas aeruginosa ATCC 27853 by Etest method in presence of 4 ug/ml NAB7075; type: functional
[43] = system: Escherichia coli; experiment: microbe, parasite or virus in culture; details: ATCC 25992
[44] = system: Escherichia coli; experiment: microbe, parasite or virus in culture; details: ATCC 25992; remark: listed apart in the source
[45] = system: Escherichia coli; experiment: microbe, parasite or virus in culture; details: ATCC 25992; remark: listed apart in the source
[46] = system: Escherichia coli; experiment: microbe, parasite or virus in culture; details: ATCC 25992; remark: listed apart in the source
[47] = system: Escherichia coli; experiment: microbe, parasite or virus in culture; details: ATCC 25992; remark: listed apart in the source

SMILES: CO[C@H]1/C=C/O[C@@]2(C)Oc3c(C)c(O)c4c(O)c(c(/C=N/N5CCN(C)CC5)c(O)c4c3C2=O)NC(=O)/C(C)=C\C=C\[C@H](C)[C@H](O)[C@@H](C)[C@@H](O)[C@@H](C)[C@H](OC(C)=O)[C@@H]1C [RIFAMPIN]
- fractional inhibitory concentration index (FICI) [1]: 0.071
- MIC [2]: 8 µg/mL (≈ 9.72 µM)
- MIC [3]: 32 µg/mL
- MIC [4]: 32 µg/mL (≈ 38.9 µM)
- MIC [5]: 0.094 µg/mL
- MIC [6]: 0.38 µg/mL
- MIC [7]: 12 µg/mL (≈ 14.6 µM)
- MIC [8]: 0.006 µg/mL
- MIC [9]: 4 µg/mL (≈ 4.86 µM)
- MIC [10]: 0.031 µg/mL
- MIC [11]: 0.031 µg/mL
- MIC [12]: 0.5 µg/mL
- MIC [13]: 0.006 µg/mL
- MIC [14]: 0.064 µg/mL
- MIC [15]: 32 µg/mL
- MIC [16]: 4 µg/mL
- MIC [17]: 0.19 µg/mL
- MIC [18]: 0.064 µg/mL
- MIC [19]: 0.016 µg/mL
- MIC [20]: 8 µg/mL (≈ 9.72 µM)
- MIC [21]: 0.25 µg/mL
- MIC [22]: 0.19 µg/mL
- MIC [23]: 0.023 µg/mL
- MIC [24]: ≤ 0.055 µg/mL
- MIC [25]: 1.5 µg/mL
- MIC [26]: 0.064 µg/mL
- MIC [27]: ≤ 0.073 µg/mL
- MIC [28]: 12 µg/mL (≈ 14.6 µM)
- MIC [29]: 8 µg/mL
- MIC [30]: 0.26 µg/mL
- MIC [31]: 0.016 µg/mL
- MIC [32]: 0.064 µg/mL
- MIC [33]: 2 µg/mL
- MIC [34]: 0.19 µg/mL
- MIC [35]: 0.012 µg/mL
- MIC [36]: 0.032 µg/mL
- MIC [37]: 0.016 µg/mL
- MIC [38]: 0.032 µg/mL
- MIC [39]: 16 µg/mL
- MIC [40]: 1 µg/mL
- MIC [41]: 1 µg/mL
- MIC [42]: 12 µg/mL
- MIC [43]: 8 µg/mL (≈ 9.72 µM)
- MIC [44]: 8 µg/mL (≈ 9.72 µM)
- MIC [45]: 8 µg/mL (≈ 9.72 µM)
- MIC [46]: 8 µg/mL (≈ 9.72 µM)
- MIC [47]: 8 µg/mL (≈ 9.72 µM)
